Results reported in ChEMBL document CHEMBL3751842, “Novel triazolothiadiazines act as potent anticancer agents in liver cancer cells through Akt and ASK-1 proteins” (Bioorg Med Chem, 2016).
Calls of active or inactive are those of the source. The calls are words filed in the database; no cut-off is given here.

Tests used:
Huh-7 = experiment: Induction of apoptosis in human HuH7 cells assessed as PARP cleavage after 24 to 48 hrs by Western blot analysis; format: functional, cell-based
Procedure, shortened: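 Cells were exposed to compound or DMSO control for 24 or 48 h. Lysates were loaded at […] protein per lane and immunoblotted with antibodies diluted 1:100 to 1:500 in 5% BSA-TBS-T. Targets were p-Akt (Ser473), Akt, p-GSK3-α/β (Ser21/9), GSK3-α/β, SAPK/JNK, p-SAPK/JNK (Thr183/Tyr185), PARP, p-β-catenin, β-catenin, cyclin D1, p-ASK1 (S83) and p-ASK1 (S966). Actin served as the loading control.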

[1] = Cytotoxicity against human HCT116 cells assessed as growth inhibition after 72 hrs by sulforhodamine B assay; format: functional, cell-based, HCT-116; details: Homo sapiens, HCT-116, 72 h; read-out: IC50
Procedure, shortened: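 Cells were grown at 37°C, 5% CO2 in DMEM with 10% FBS. They were seeded at 1000–3000 cells/well, grown 24 h, then exposed to compound at 2.5–40 µM for 72 h. Cells were fixed in 10% TCA for 1 h at 4°C, stained with 0.4% SRB in 1% acetic acid for 10 min, and the dye solubilized in 10 mM Tris. Absorbance was read at 515 nm; runs were in triplicate; IC50 was calculated, with fits of R2 0.8–1 accepted.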

| Compound | Activity (Huh-7) | IC50 [1] [µM] |
| --- | --- | --- |
| COc1ccc(C2=Nn3c(nnc3C(C)c3ccc(CC(C)C)cc3)SC2)cc1 (centres undefined) | Active | 4.2 |
| Cc1ccc(C2=Nn3c(nnc3C(C)c3ccc(CC(C)C)cc3)SC2)cc1 (centres undefined) | Active | 4 |
